Assay results published in publication PMC3085913 (NeuroImage, 2011).
Entries after “also recorded” stand apart in the source; their conditions may differ.

Legend:
blood brain barrier = settings: rodents, after intra-arterial carotid injection; ref McCarty et al., 2009; cited from earlier work
humans = settings: patients, ref Castillo et al., 2009, Tang and Lobel; cited from earlier work
[1] = tested on: N2a mouse neuroblastoma cells; assay: MTS cell proliferation; assay type: cell-based; settings: 72 hrs
[2] = tested on: Aβ plaques in APP and APP/PS1 transgenic AD mice; settings: MRI after injection; ref Wadghiri et al., 2003; cited from earlier work
[3] = tested on: APP/PS1 Tg and wild-type mouse brain (amyloid plaques); assay: ROI-based absolute T2* measurement, in vivo μMRI; settings: contrast injected APP/PS1 Tg versus contrast injected wild-type mice
[4] = tested on: APP/PS1 Tg and wild-type mice; assay: Toxicity observed in experimental animals; assay type: in vivo, mouse; settings: 0.2 mmol Fe/kg femoral i.v. with 15% mannitol
[5] = tested on: amyloid plaques in APP/PS1 Tg and wild-type mouse brain; assay type: in vivo; settings: two 14-month-old APP/PS1 mice, before and 6 hs after contrast injection; data not shown
Procedure, shortened: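 Mice received the test conjugate at 0.2 mmol Fe/kg in 200 μl 15% mannitol/PBS by right femoral vein infusion at 60 μl/min, under isoflurane (2.5% induction, 1–1.5% maintenance). Scanned 6 h post-injection; two 14-month-old APP/PS1 mice were also scanned pre-injection. 3D four-echo acquisition; third echo (TE=12.3 ms) gave the T2*-weighted images. Checked against matched immunostained sections.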

[6] = tested on: APP/PS1 Tg versus wild-type mouse brain (amyloid plaques); assay: Voxel-based morphometry; assay type: in vivo; settings: for VBM cluster T-score: WT n=12 vs AD Tg n=13; for VBM cluster Extent: WT n=12 vs AD Tg n=13 after contrast injection
[7] = tested on: amyloid plaques in APP/PS1 Tg mouse brain; assay type: in vivo; settings: femoral i.v. with mannitol; third echo, TE = 17.5
Procedure, shortened: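 Aged 13–17-month APP/PS1 mice and age-matched C57Bl/6J controls received the test conjugate at 0.2 mmol Fe/kg in 200 μl 15% mannitol/PBS, infused via right femoral vein at 60 μl/min under isoflurane. Later: pentobarbital 150 mg/kg i.p., transaortic perfusion with PBS then 4% paraformaldehyde. Extracted brains scanned overnight, up to four together; third echo of four-echo set. 6E10/4G8 histology for matching. 13 Tg vs 12 wild-type.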

In the case of `OC[C@@H](O)[C@@H](O)[C@H](O)[C@H](O)CO` [mannitol], the “time of maximum BBB disruption, intra-arterial carotid” value (blood brain barrier) is listed as 5 min and the “tolerability of intravenous mannitol (in words)” value (humans) is listed as “much better tolerated and is used safely in patients”.
For “Aβ1-42: Aβ 1-42 peptide synthesized in the W.M. Keck Facility at Yale University [reference compound]”, the “reduction in cell viability” value ([1]; 10 μM, MTS, 490 nm, percent of non-treated control) was 50%.
For “MION-Aβ1-40: Aβ1-40 magnetically labeled with monocrystalline iron oxide nanoparticles (MION)”, the “plaque visualization as hypointense spots (in words)” value [2] is given as “hypointense spots characterized by loss of signal intensity”.
For “USPIO-Aβ1-42: ultrasmall superparamagnetic iron oxide (USPIO) nanoparticles linked to Aβ1-42 peptide using standard EDC/NHS coupling methods”, the “p, T2* difference in left and right cortex (Figure 5C)” value [3] was < 0.01, the “toxicity in experimental animals (in words)” value [4] was “no evidence of toxicity in our experimental animals” and the “amyloid plaque detection pre- versus postinjection” value [5] was “Amyloid plaques were only detected in the postinjection images”. For the same molecule, the “VBM difference in cerebellum (in words)” value ([6]; APP/PS1 (n=13) versus wild-type (n=12), USPIO-Aβ1-42 injected) was “No differences were seen in the cerebellum”, the “VBM cluster T-score” value ([6]; cluster AuD, Cortex (R)) was 3.02 and the “VBM cluster Extent” value ([6]; cluster AuD, Cortex (R)) was 1388 voxels. The “VBM cluster T-score” value ([6]; cluster FrA, Cortex (L)) was 5.03, the “VBM cluster Extent” value ([6]; cluster FrA, Cortex (L)) was 1123 voxels and the “VBM cluster T-score” value ([6]; cluster HDB, Cortex (R)) was 4.02. The “VBM cluster Extent” value ([6]; cluster HDB, Cortex (R)) was 685 voxels, the “VBM cluster T-score” value ([6]; cluster LEnt, Cortex (L)) was 3.78 and the “VBM cluster Extent” value ([6]; cluster LEnt, Cortex (L)) was 656 voxels. For the same molecule, the “VBM cluster T-score” value ([6]; cluster M1, Cortex (L)) was 3.48, the “VBM cluster T-score” value ([6]; cluster M2, Cortex (R)) was 3.71 and the “VBM cluster T-score” value ([6]; cluster PoDG, Hippocampus (R)) was 4.42. The “VBM cluster Extent” value ([6]; cluster PoDG, Hippocampus (R)) was 20830 voxels, the “VBM cluster T-score” value ([6]; cluster RSG, Cortex (L)) was 5.00 and the “VBM cluster Extent” value ([6]; cluster RSG, Cortex (L)) was 1624 voxels. For the same molecule, the “VBM cluster T-score” value ([6]; cluster S1BF, Cortex (L)) was 4.92, the “VBM cluster Extent” value ([6]; cluster S1BF, Cortex (L)) was 36911 voxels and the “VBM cluster T-score” value ([6]; cluster S1FL, Cortex (L)) was 3.30. For the same molecule, the “VBM cluster Extent” value ([6]; cluster S1FL, Cortex (L)) was 653 voxels, the “VBM cluster T-score” value ([6]; cluster S1FL, Cortex (R)) was 4.27 and the “VBM cluster Extent” value ([6]; cluster S1FL, Cortex (R)) was 4637 voxels. For the same molecule, the “VBM cluster T-score” value ([6]; cluster SuG, Colliculus (R)) was 4.72, the “VBM cluster Extent” value ([6]; cluster SuG, Colliculus (R)) was 2194 voxels and the “plaque detection on ex vivo μMRI, APP/PS1 mice” value [7] was “Amyloid plaques were also detected; also recorded: Many plaques can be detected in APP/PS1 mice”. The “cell viability, USPIO versus USPIO-Aβ1-42 (significance in words)” value ([1]; bound Aβ1-42 10 μM, Newman-Keuls post-hoc) was “did not differ significantly” and the “cell viability versus control untreated cells (significance in words)” value ([1]; bound Aβ1-42 10 μM, USPIO matched, Newman-Keuls post-hoc) was “did not differ significantly”.
